Substrate in data set [1]: C[C@@]1(F)[C@H](O)[C@@H](COP(=O)(O)O)O[C@H]1n1ccc(=O)[nH]c1=O
Put plainly: Ratio of Kcat to Km for cloned UMP-CMP kinase in human HuH7 cells assessed as formation of RO2433 diphosphate by spectrophotometry. The note with it: Huh-7. The format is cell-based. An outline of the steps:
(§1)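 Recombinant human kinase read out by PK/LDH coupling, following NADH oxidation at 340 nm. Rates were measured over varied substrate levels and fitted for steady-state parameters.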

Substrate in data set [2]: C[C@@]1(F)[C@H](O)[C@@H](COP(=O)(O)O)O[C@H]1n1ccc(=O)[nH]c1=O
Put plainly: Activity of cloned UMP-CMP kinase in human HuH7 cells assessed as formation of RO2433 diphosphate by spectrophotometry. In kind it is cell-based. The following applies: Huh-7. An outline of the steps: as §1

Substrate in data set [3]: Nc1ccn([C@H]2C[C@H](O)[C@@H](CO)O2)c(=O)n1
The following applies: Homo sapiens; Huh-7.

Substrate in data set [4]: C[C@@]1(O)[C@H](O)[C@@H](CO)O[C@H]1n1ccc(N)nc1=O
The note with it: Homo sapiens; Huh-7.

Substrate in data set [5]: Nc1ccn([C@@H]2O[C@H](CO)[C@@H](O)[C@H]2F)c(=O)n1
The note with it: Homo sapiens; Huh-7.

Substrate in data set [6]: C[C@@]1(F)[C@H](O)[C@@H](CO)O[C@H]1n1ccc(N)nc1=O
The note with it: Homo sapiens; Huh-7.

Substrate in data set [7]: C[C@@]1(O)[C@H](O)[C@@H](CO)O[C@H]1n1ccc(N)nc1=O
Put plainly: (§2) Activity of cloned cytidine deaminase in human HuH7 cells at 4 mM by spectrophotometric analysis. The format is cell-based. The note with it: Huh-7. In short, it runs like this:
(§3)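 Recombinant human CDA cloned from Huh-7 cells. Reaction at 30°C in 50 mM Tris-HCl pH 7.5, started by adding enzyme. Deamination was followed spectrophotometrically at wavelengths chosen by substrate level, with Δɛ set per wavelength. Rates came from the linear trace and Beer's law and were fitted to Michaelis-Menten. Highest concentration tested 4 mM.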

Substrate in data set [8]: C[C@@]1(F)[C@H](O)[C@@H](CO)O[C@H]1n1ccc(N)nc1=O
The description is as §2. The format is cell-based. The following applies: Huh-7. In short, it runs like this: as §3

Substrate in data set [9]: Nc1ccn([C@H]2C[C@H](O)[C@@H](CO)O2)c(=O)n1
The note with it: Homo sapiens; Huh-7. This is another data set of the same source.

Substrate in data set [10]: Nc1ccn([C@@H]2O[C@H](CO)[C@@H](O)[C@H]2F)c(=O)n1
The note with it: Homo sapiens; Huh-7. This is another data set of the same source.

Substrate in data set [11]: C[C@@]1(F)[C@H](O)[C@@H](COP(=O)(O)O)O[C@H]1n1ccc(N)nc1=O
Put plainly: Activity of cloned deoxycytidylate deaminase in human HepG2 cells by HPLC assay. The format is cell-based. An outline of the steps:
(§4)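 Recombinant His-tagged human DCTD cloned from HepG2 cells. 0.56 μg enzyme in 50 mM Tris-HCl pH 7.5, 2 mM MgCl2, 20 mM β-mercaptoethanol, at 37°C. Samples taken at 5, 10 and 20 min, quenched with HCl and filtered. Nucleotides were resolved by SAX HPLC (KH2PO4 pH 3.5 gradient), detected at 254 nm and quantified against standard curves.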

Substrate in data set [12]: C[C@@]1(F)[C@H](O)[C@@H](COP(=O)(O)O)O[C@H]1n1ccc(N)nc1=O
The experiment in a line: Ratio of Kcat to Km for cloned deoxycytidylate deaminase in human HepG2 cells by HPLC assay. The format is cell-based. In short, it runs like this:
as §4

Substrate in data set [13]: Nc1ccn([C@H]2C[C@H](O)[C@@H](COP(=O)(O)O)O2)c(=O)n1
Put plainly: Ratio of Kcat to Km for cloned deoxycytidylate deaminase in human HepG2 cells by spectrophotometric analysis. The format is cell-based. In short, it runs like this:
(§5)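 Recombinant human DCTD cloned from HepG2 cells, 9.3 nM final, with dCMP substrate. Spectrophotometric deamination at 37°C, monitoring absorbance at 290 nm (Δɛ = 1,694 M−1 cm−1). Rates from linear traces were fitted to Michaelis-Menten to obtain Km, kcat and kcat/Km.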

Substrate in data set [14]: Nc1ccn([C@H]2C[C@H](O)[C@@H](COP(=O)(O)O)O2)c(=O)n1
The experiment in a line: Activity of cloned deoxycytidylate deaminase in human HepG2 cells by spectrophotometric analysis. The format is cell-based. An outline of the steps: as §5

B1: UMP-CMP kinase (Homo sapiens), P30085 (protein)
chain: MKPLVVFVLGGPGAGKGTQCARIVEKYGYTHLSAGELLRDERKNPDSQYGELIEKYIKEGKIVPVEITISLLKREMDQTMAANAQKNKFLIDGFPRNQDNLQGWNKTMDGKADVSFVLFFDCNNEICIERCLERGKSSGRSDDNRESLEKRIQTYLQSTKPIIDLYEEMGKVKKIDASKSVDEVFDEVVQIFDKEG
In general, kcat/Km refers to the turnover number divided by the Michaelis constant. As usually defined, the Km is the substrate concentration at which the rate is half of its maximum. A word on the kcat: it is the maximal rate divided by the concentration of active sites. In the case of B1, the kcat/Km in data set [1] worked out at 9100 M⁻¹ s⁻¹. In data set [2], the Km came out at 870 µM and the kcat worked out at 7.9 s⁻¹.

B2: Cytidine deaminase (Homo sapiens), P32320 (protein)
chain: MAQKRPACTLKPECVQQLLVCSQEAKKSAYCPYSHFPVGAALLTQEGRIFKGCNIENACYPLGICAERTAIQKAVSEGYKDFRAIAIASDMQDDFISPCGACRQVMREFGTNWPVYMTKPDGTYIVMTVQELLPSSFGPEDLQKTQ
For B2, the kcat/Km in data set [3] amounted to 120000 M⁻¹ s⁻¹; in data set [4] it was 58 M⁻¹ s⁻¹; in data set [5] it was 140000 M⁻¹ s⁻¹; in data set [6], 65 M⁻¹ s⁻¹. Also, the Km in [7] was determined as 3100 µM; in data set [8] it was 4000 µM; in data set [9], 41 µM; in data set [10], 27 µM. Also, the kcat in data set [7] worked out at 0.18 s⁻¹; in data set [8] it was 0.26 s⁻¹; in data set [9], 4.8 s⁻¹; in data set [10], 3.8 s⁻¹.

B3: Deoxycytidylate deaminase (Homo sapiens), P32321 (protein)
chain: MSEVSCKKRDDYLEWPEYFMAVAFLSAQRSKDPNSQVGACIVNSENKIVGIGYNGMPNGCSDDVLPWRRTAENKLDTKYPYVCHAELNAIMNKNSTDVKGCSMYVALFPCNECAKLIIQAGIKEVIFMSDKYHDSDEATAARLLFNMAGVTFRKFIPKCSKIVIDFDSINSRPSQKLQ
For the protein B3, the Km in [11] came to 2000 µM; in [14], 87 µM. The kcat in data set [11] was 0.82 s⁻¹; in data set [14] it was 246 s⁻¹. Further, the kcat/Km in [12] was 400 M⁻¹ s⁻¹; in data set [13], 2.8e+06 M⁻¹ s⁻¹.

Source of the values: ChEMBL document CHEMBL1152990, “The mechanism of action of beta-D-2'-deoxy-2'-fluoro-2'-C-methylcytidine involves a second metabolic pathway leading to beta-D-2'-deoxy-2'-fluoro-2'-C-methyluridine 5'-triphosphate, a potent inhibitor of the hepatitis C virus RNA-dependent RNA polymerase” (Antimicrob Agents Chemother, 2008).
